A selection: hits, their analogues and other compounds. The true share with any hit is near 2.6%.
SENP7 block = SENP7 protease inhibition; Q9BQF6; recombinant SENP7, Z-RLRGG-aminoluciferin luminescence, 40 min; inhibition, % at 5 µM; 330,000 tested, 1.5% active;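 active means inhibition above about 50% at the single test dose, limit read from the data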;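 further: plate controls were DMSO with enzyme for no effect and no enzyme buffer wells for full effect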
Target sequence (Q9BQF6 706-1050 limits assumed): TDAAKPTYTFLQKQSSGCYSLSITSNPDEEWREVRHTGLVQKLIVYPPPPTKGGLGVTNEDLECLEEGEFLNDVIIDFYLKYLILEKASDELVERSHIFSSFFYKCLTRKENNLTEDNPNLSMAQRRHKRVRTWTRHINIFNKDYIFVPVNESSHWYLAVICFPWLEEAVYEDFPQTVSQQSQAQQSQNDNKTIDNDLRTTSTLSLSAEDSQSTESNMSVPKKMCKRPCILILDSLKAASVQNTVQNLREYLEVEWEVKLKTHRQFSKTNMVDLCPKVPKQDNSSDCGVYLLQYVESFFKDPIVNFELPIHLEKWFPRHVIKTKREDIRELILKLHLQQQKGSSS
SENP8 block-1 = SENP8 protease inhibition; Q96LD8; purified SENP8, Z-RLRGG-aminoluciferin cleavage, luminescence; inhibition, % at 10 µM; 330,000 tested, 1.2% active; in the data active means inhibition above about 50%
UCH37 DUB inh = blocks the human deubiquitinase UCH37; 330,000 tested, 0.33% active; purified proteasome/UCH37, Ub-AMC cleavage fluorescence; Q9Y5K5; inhibition, % (test concentration not listed);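 active means mean inhibition over replicate wells above about 20%, limit read from the data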;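 further: 0% = compound-free wells with enzyme and 100% = wells lacking proteasome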
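system = Proteasome-associated human UCH37 deubiquitinase | amount = 0.15 nM proteasome as dispensed | medium = pH 7.4 Tris-HCl (50 mM) with ovalbumin, ATP-MgCl2, DTT | incubation = 30 min preincubation with enzyme, 25 min cleavage at room temperature | detection = AMC fluorescence 355/460 nm | read-out basis = percent inhibition | controls = no-proteasome and no-compound wells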
SENP6 inh = inhibitors of human SENP6 protease. Recombinant SENP6 catalytic domain, aminoluciferin luminescence. inhibition, % at 10 µM. 330,000 tested, 1.8% active. AID 2599;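 active means inhibition above about 50% at the single tested dose, limit read from the data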;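 further: plate controls were DMSO wells with enzyme for no effect and DMSO wells lacking enzyme for full effect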
SENP1 inh = inhibitors of human SENP1 SUMO protease catalytic domain | recombinant SENP1 catalytic domain, CyPet-SUMO1-YPet FRET cleavage | Q9P0U3 | inhibition, % at 10 µM | 360,000 tested, 0.21% active;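 active means inhibition at least 30% at 10 µM, raw YFP signal under a set limit, fluorescence ratio 0.5 to 1.5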;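 further: 0% = enzyme with DMSO and 100% = no enzyme wells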
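Test system: recombinant human SENP1 catalytic domain, His6-tagged / Medium: pH 8 Tris buffer with EDTA, NaCl, BME, BSA, NP40, catalase / Also added: SUMO1 FRET substrate flanked by Cypet and Ypet, 25 nM / Times: 50 min reaction at room temperature / Signal: FRET, CFP and YFP emission / Control set: no-enzyme low control and enzyme-plus-DMSO high control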
SENP8 block-2 = blocks human SENP8 cleavage of Nedd8 substrate; Q96LD8; recombinant SENP8, Nedd8 substrate fluorescence; inhibition, % at 20 µM; 360,000 tested, 0.64% active; in the data active means inhibition mostly above about 40%, no sharp cut-off; inactive means mostly below about 27%
SENP8 conf = confirmation of human SENP8 protease inhibitors; shares compounds with SENP7 block; Recombinant SENP8, Z-RLRGG-aminoluciferin luminescence, 60 min; inhibition, % at 12.5 µM; 6,200 tested, 40% active; AID 488912;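 active means mean inhibition across replicates above about 50%, limit read from the data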
SENP6 conf = human SENP6 inhibition, confirmed | inhibition, % at 12.5 µM | 6,200 tested, 58% active | shares compounds with SENP7 block | recombinant SENP6, Z-RLRGG-aminoluciferin luminescence
SENP7 confirm = human SENP7 inhibition, confirmed | recombinant SENP7, Z-RLRGG-aminoluciferin luminescence, 40 min | inhibition, % at 12.5 µM | 6,200 tested, 69% active | shares compounds with SENP7 block
Casp3 select = caspase-3 inhibition (SENP selectivity assay); purified caspase-3, Z-DEVD-aminoluciferin luminescence, 60 min; inhibition, % at 12.5 µM; 6,200 tested, 60% active; shares compounds with SENP7 block;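 active means mean inhibition above about 50%, limit read from the data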;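 further: plate controls were enzyme with DMSO for no effect and wells without caspase-3 for full effect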
Target sequence (P42574 28-227 limits assumed): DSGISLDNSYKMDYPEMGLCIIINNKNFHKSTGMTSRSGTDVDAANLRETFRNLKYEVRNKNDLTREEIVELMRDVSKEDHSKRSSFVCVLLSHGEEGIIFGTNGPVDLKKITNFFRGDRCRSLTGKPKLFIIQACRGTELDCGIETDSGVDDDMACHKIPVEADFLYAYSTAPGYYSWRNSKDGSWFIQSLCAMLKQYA
Luc interf = interferes with luciferase luminescence in SENP counter-screen; Pre-incubated SENP8/Z-RLRGG-aminoluciferin, luciferase luminescence interference; inhibition, % at 12.5 µM; AID 488919; shares compounds with SENP7 block; 6,200 tested, 39% active;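 active means mean inhibition above about 50% when retested at one dose, limit read from the data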;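 further: plate controls were DMSO wells with completed reaction for no effect and substrate without enzyme for full effect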
An asterisk follows results filed as active; . = no result given.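 How the source made its calls, unless noted: active means mean inhibition above about 50% in the one-dose retest (limit read from the data); inactive means the rest.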

SMILES	SENP7 block	SENP8 block-1	UCH37 DUB inh	SENP6 inh	SENP1 inh	SENP8 block-2	SENP8 conf	SENP6 conf	SENP7 confirm	Casp3 select	Luc interf
COc1ccc(C=NNC(=O)Nc2cccc3nsnc23)cc1OC	.	.	-16	.	.	.	.	.	.	.	.
CCCCCC(=O)N/N=C/c1ccc([N+](=O)[O-])o1	0	4	.	3	-7	28	.	.	.	.	.
Cc1ccc(C=NN2CCN(c3ccccn3)CC2)cc1	.	.	1	.	.	.	.	.	.	.	.
Cc1ccc(S(=O)(=O)N=Cc2cc(Br)ccc2O)cc1	.	.	4	.	.	.	.	.	.	.	.
Nc1ccc2nc(-c3ccc(N)c(Cl)c3)[nH]c2c1	34	35	-201	60*	-9	-449	62*	59*	81*	78*	63*
COc1ccccc1/C=C/C=NNC(=O)CN1CCN(Cc2ccccc2)CC1	.	.	1	.	.	.	.	.	.	.	.
O=c1c2c(nc3cc(-c4ccccc4)[nH]n13)CCS2	11	69*	-14	78*	1	14	-23	-12	6	12	-3
O=[N+]([O-])c1ccc(-c2ccc(C=Nc3c(-c4ccco4)nc4ccccn34)o2)cc1	.	.	9	.	.	.	.	.	.	.	.
CCOC(=O)c1sc(NC(=O)COC(=O)c2ccco2)nc1C	-8	-7	4	-9	3	24	.	.	.	.	.
COC(=O)c1sccc1NC(=O)Cc1ccc(Br)cc1	21	40	5	59*	-1	11	60*	56*	48	48	40
O=C(Nc1cccs1)Nc1ccc(Br)cc1F	13	11	4	64*	0	4	22	22	61*	23	22
CCOc1ccc(-c2cc(N3C(=O)Nc4ccccc4N3O)on2)cc1	39	18	2	54*	0	3	44	42	79*	77*	67*
CCCCC12CN3CCN(CC(C3)C1=NNC(=O)c1ccccc1N)C2	.	.	-141	.	.	.	.	.	.	.	.
Cc1n[nH]c(=S)n1N=Cc1cccc(OCc2ccccc2)c1	.	.	6	.	.	.	.	.	.	.	.
Cc1cccc(N=Cc2c(O)[nH]c3ccccc23)n1	.	.	-96	.	.	.	.	.	.	.	.
O=C(Nc1nc2c(s1)C(=O)CCC2)c1ccccc1	97*	95*	4	97*	1	-29	97*	98*	101*	97*	96*
CON=CNC(=O)C1=NOC(CNc2ncc(C(F)(F)F)cc2Cl)C1 (stereo not drawn)	.	.	-1	.	.	.	.	.	.	.	.
C=CCN(CC=C)C(=S)Nc1ccc2nsnc2c1	26	46	5	75*	-24	-211	4	15	10	11	10
COc1ccc(/C=N/Nc2ncccc2[N+](=O)[O-])c(OC)c1	99*	97*	.	100*	4	30	99*	100*	104*	99*	19
COc1ccc(C=NOCC(=O)N2CC3(C)CC2CC(C)(C)C3)cc1OC (stereo not drawn)	.	.	1	.	.	.	.	.	.	.	.
O=C(Nc1nc2c(F)c(F)c(F)cc2s1)c1ccco1	38	53*	4	68*	0	-99	49	48	78*	52*	21
Cc1nc2c(c(=O)n1CCC1=CCCCC1)c1nc3ccccc3nc1n2N=Cc1ccccc1	.	.	-25	.	.	.	.	.	.	.	.
O=C(NN=C/C(Br)=C/c1ccccc1)c1ccncc1	.	.	10	.	.	.	.	.	.	.	.
CCOc1ccc(C=NNC(=O)Cc2csc(Nc3cccc(C(F)(F)F)c3)n2)c(OCC)c1	.	.	2	.	.	.	.	.	.	.	.
Cc1[nH]c(=O)[nH]c(=O)c1C=NNC(=O)[C@@H](N)CC(C)C	.	.	6	.	.	.	.	.	.	.	.
SMILES	SENP7 block	SENP8 block-1	UCH37 DUB inh	SENP6 inh	SENP1 inh	SENP8 block-2	SENP8 conf	SENP6 conf	SENP7 confirm	Casp3 select	Luc interf
N#CC(=C1CCCC1)c1nc(-c2ccccc2)cs1	65*	65*	1	77*	4	14	5	64*	88*	54*	33
O=C(CCCN1C(=O)/C(=C/c2cccc(Br)c2)SC1=S)N1CCOCC1	10	27	2	64*	1	9	33	58*	65*	11	26
Cc1cccc(N2C(=O)N3[C@@H]4c5ccccc5OC[C@@H]4[C@@H](c4ccccc4)[C@]3(C)C2=O)c1	-2	8	2	2	-3	23	.	.	.	.	.
O=C1C(Nc2ccccc2)=CC(c2ccc(O)cc2)N1c1ccccc1 (stereo not drawn)	3	5	0	58*	-73	-452	9	5	-3	4	2
COc1ccc(C=NNC(=O)c2ccc(O)cc2)cc1CN1CCCc2ccccc21	.	.	-1	.	.	.	.	.	.	.	.
Cc1cccc(NC(=O)C(=O)NN=Cc2ccncc2)c1	.	.	1	.	.	.	.	.	.	.	.
COc1cccc(NC(=O)Cc2ccccc2)c1	78*	67*	-1	74*	-1	18	70*	65*	90*	83*	76*
CCN(CC)c1ccc(C=NN2CCN(Cc3ccccc3Cl)CC2)cc1	.	.	4	.	.	.	.	.	.	.	.
O/C(=C\c1ccc2ccccc2n1)c1ccc(O)cc1O	92*	93*	5	91*	-33	28	95*	96*	102*	92*	47
O=c1c2c(nc3cc(-c4ccccc4)[nH]n13)CCC2	45	19	-11	57*	1	-233	22	16	30	44	7
CC(=O)c1ccc(NC(=O)CC2Nc3cccc4cccc(c34)NC2=O)cc1 (stereo not drawn)	56*	50*	2	89*	-25	-9	8	7	-6	-6	-13
COc1cc(C=NNC(=O)c2cccnc2)ccc1OCC(=O)Nc1c(C)cc(C)cc1C	.	.	-10	.	.	.	.	.	.	.	.
CCOc1cc(S(=O)(=O)N(CC)CC)ccc1Cl	3	-2	1	-6	-2	9	.	.	.	.	.
O=C(C=NO)Nc1ccc(F)cc1	.	.	-1	.	.	.	.	.	.	.	.
O=c1c2ccccc2nc(NN=Cc2ccccc2)n1O	.	.	6	.	.	.	.	.	.	.	.
COc1cc(/C=C(\C#N)c2nc3ccccc3[nH]2)ccc1Oc1ccc([N+](=O)[O-])cn1	9	-6	-13	-12	-26	-273	.	.	.	.	.
COc1cc(OC)nc(N=CNO)n1	.	.	1	.	.	.	.	.	.	.	.
Cc1cccc(/C(N)=N/OC(=O)c2ccoc2C)c1	98*	94*	3	97*	1	14	97*	97*	102*	97*	96*

Assay outcomes (PubChem BioAssay)
